Experiment [1] concerns BRPF1 bromodomain. Nature of the experiment: X-ray crystallography of BRPF1 bromodomain with histone peptides. The note with it: co-crystal structures PDB 4QYL (H2AK5ac) and 4QYD (H4K12ac). Format: binding, human. In short, it runs like this:
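E. coli-expressed BRPF1 bromodomain (residues 629–742), gel-filtered into 20 mM Tris pH 8.0, 150 mM NaCl, 1 mM DTT; 2.3 mM protein + 5 mM peptide; drops at 4°C. H2AK5ac: 0.2 M NH₄SO₄, 0.1 M MES pH 6.5, 30% PEG MME 5,000, seeding, 1% propylene glycol. H4K12ac: 0.1 M HEPES pH 7.5, 10% PEG 6,000, 5% MPD. Flash-cooled, 100 K.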

The subject of experiment [2] is BRPF1 bromodomain. The note with it: ref [31]; cited from earlier work.

Turning to GKGGKGLG Kac GGAKR [H4K12ac], the “binding by x-ray crystallography” value in the experiment on BRPF1 bromodomain [1] is given as “bind”. Moreover, the histone ligand preference result in the experiment with BRPF1 bromodomain [2] was “preferentially binds”.

For SGRG Kac QGGKARA [H2AK5ac], the “binding by x-ray crystallography” value in the experiment with BRPF1 bromodomain [1] was “bind”. Further, the histone ligand preference entry with BRPF1 bromodomain [2] is listed as “preferentially binds”.

The values above are taken from paper PMC4252766 (FEBS letters, 2014).
